Measured values of several laboratories.
Lines come from different studies, so protocols differ.
OPRK1: Kappa-type opioid receptor (OPRK1, Homo sapiens, UniProt P41145)
CNR1: Cannabinoid receptor 1 (CNR1, Homo sapiens, UniProt P21554)
PFF0160c: Dihydroorotate dehydrogenase (quinone), mitochondrial (PFF0160c, Plasmodium falciparum, UniProt Q08210)

| SMILES | target | read-out | action | method | notes | measurement | result |
| --- | --- | --- | --- | --- | --- | --- | --- |
| CC(=O)Nc1ccc(C(=O)N[C@H]2CC[C@@]3(O)[C@H]4Cc5ccc(O)c6c5[C@@]3(CCN4CC3CC3)[C@H]2O6)s1 | OPRK1 | ligand displacement | – | radioligand | cell membranes | Ki | 4.96 nM |
| CCCCCCn1c(O)c(N=NC(=O)c2ccccc2)c2ccccc21 | CNR1 | ligand displacement | – | radioligand | cell membranes | Ki | 1150 nM |
| CNC(=O)c1ccc(-c2cnn3ccc(C(=O)N(C)c4ccc(Cl)c(C(=O)O)c4)cc23)cc1 | Serine/threonine-protein kinase WNK1 (WNK1, Homo sapiens, UniProt Q9H4A3) | enzyme activity | inhibitor | – | – | IC50 | > 30000 nM |
| Cn1nc2c(=O)n(C3CC3)cnc2c1[C@](O)(c1cnc(C(F)(F)F)c(Cl)c1)C1CC1 | PFF0160c | enzyme activity | inhibitor | – | – | IC50 | 20 nM |
| CCCCCc1cc(O)c2c(c1)OC(C)(C)c1ccc(C)cc1-2 | CNR1 | cell-free assay | – | – | – | Ki | 285 nM |
| Cn1nc2c(=O)n(C3CC3)cnc2c1[C@@](O)(c1cnc(C(F)(F)F)c(Cl)c1)C(F)(F)F | PFF0160c | enzyme activity | inhibitor | – | – | IC50 | 5010 nM |
| CC(=O)S(=O)(=O)c1ccc(C(=O)N[C@H]2CC[C@@]3(O)[C@H]4Cc5ccc(O)c6c5[C@@]3(CCN4CC3CC3)[C@H]2O6)s1 | OPRK1 | ligand displacement | – | radioligand | cell membranes | Ki | 1.64 nM |
| CCn1ccc2c(Cc3ccc(C(F)(F)F)nc3)n(C)nc2c1=O | PFF0160c | enzyme activity | inhibitor | – | – | IC50 | 1580 nM |
| C=CCCCn1c(O)c(N=NC(=O)c2ccccc2)c2ccccc21 | CNR1 | β-arrestin recruitment | agonist | – | – | EC50 | 1040 nM |
| NS(=O)(=O)c1ccc(C(=O)N[C@H]2CC[C@@]3(O)[C@H]4Cc5ccc(O)c6c5[C@@]3(CCN4CC3CC3)[C@H]2O6)s1 | OPRK1 | ligand displacement | – | radioligand | cell membranes | Ki | 3.93 nM |
| Cc1nn(C2CC2)c(=O)c2nn(C)c(Cc3ccc(C(F)(F)F)c(C#N)c3)c12 | PFF0160c | enzyme activity | inhibitor | – | – | IC50 | 200 nM |
| Cc1ccc(C(=O)N[C@H]2CC[C@@]3(O)[C@H]4Cc5ccc(O)c6c5[C@@]3(CCN4CC3CC3)[C@H]2O6)s1 | OPRK1 | ligand displacement | – | radioligand | cell membranes | Ki | 1.67 nM |
| COC(=O)[C@@H](NC(=O)c1nn(Cc2ccc(F)cc2)c2ccccc12)C(C)C | CNR1 | β-arrestin recruitment | agonist | – | – | EC50 | 20 nM |
| O=C(N[C@H]1CC[C@@]2(O)[C@H]3Cc4ccc(O)c5c4[C@@]2(CCN3CC2CC2)[C@H]1O5)c1ccc(C(F)(F)F)s1 | OPRK1 | ligand displacement | – | radioligand | cell membranes | Ki | 2.47 nM |
| CCCCCn1c(O)c(N=NC(=O)c2ccccc2)c2ccccc21 | CNR1 | ligand displacement | – | radioligand | cell membranes | Ki | 1560 nM |
